# Laboratory results from ChEMBL document CHEMBL1157379, “Transcriptional response of Candida parapsilosis following exposure to farnesol” (2007).
# Calls of active or inactive are those of the source. No cut-off for these calls is given here.
# Tests used:
# Candida parapsilosis [1] = experiment: Increase in CGD gene ortholog accession number orf19.6117 expression in Candida parapsilosis CLIB214 at 50 uM after 2 hrs by microarray based transcriptional profiling relative to control; type: functional
# Procedure, shortened: (§1)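 Strain CLIB214 grown overnight in YPD at 30°C, diluted to A600 0.2 in fresh YPD at 30°C. After 4 h (A600 0.8), farnesol (40 mM methanol stock) added to 50 μM final, or an equal methanol volume as control; cells harvested 2 h later. RNA was accepted only with a 28S/18S ratio of 1.6–2.2. Cy3/Cy5-dCTP-labelled cDNA was made from 25 μg total RNA. Hybridisation was to duplicate-spotted 68-mer oligo arrays (3,849 genes) at 42°C for about 16 h. Six individual comparisons.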
# Candida parapsilosis [2] = experiment: Antifungal activity against Candida parapsilosis CLIB214 assessed as growth inhibition at 50 uM added after 8 hrs of bacterial growth measured after 2 hrs; type: functional; settings: Lodderomyces parapsilosis
# Procedure, shortened: (§2)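 Overnight YPD culture at 30°C diluted to A600 0.2 in YPD. Farnesol added to 50 μM final at 2, 4, 6 or 8 h of growth (A600 about 0.8 at 4 h, 2.3 at 6 h, 6 at 8 h). Growth compared with methanol controls by A600 or cell counts.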
# Candida parapsilosis [3] = experiment: Increase in CGD gene ortholog accession number orf19.1457 expression in Candida parapsilosis CLIB214 at 50 uM after 2 hrs by microarray based transcriptional profiling relative to control; type: functional; procedure, shortened: as §1
# Candida parapsilosis [4] = experiment: Decrease in CGD gene ortholog accession number orf19.3603 expression in Candida parapsilosis CLIB214 at 50 uM after 2 hrs by microarray based transcriptional profiling relative to control; type: functional
# Procedure, shortened: (§3)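 Cells in YPD at 30°C treated with 50 μM farnesol at 4 h, with a methanol control. RNA harvested 2 h later and kept only if 28S/18S ratio was 1.6–2.2 with no degradation. 25 μg total RNA oligo-dT primed and labeled with Cy3/Cy5-dCTP. Labeled cDNA hybridized about 16 h at 42°C to duplicate-spotted 68-mer oligo arrays. Six individual comparisons analyzed statistically.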
# Candida parapsilosis [5] = experiment: Decrease in CGD gene ortholog accession number orf19.2697 expression in Candida parapsilosis CLIB214 at 50 uM after 2 hrs by microarray based transcriptional profiling relative to control; type: functional; procedure, shortened: as §3
# Candida parapsilosis [6] = experiment: Antifungal activity against Candida parapsilosis CLIB214 assessed as growth inhibition at 50 uM added after 6 hrs of bacterial growth measured after 4 hrs; type: functional; settings: Lodderomyces parapsilosis; procedure, shortened: as §2
# Candida parapsilosis [7] = experiment: Increase in CDC20 gene expression in Candida parapsilosis CLIB214 at 50 uM after 2 hrs by microarray based transcriptional profiling relative to control; type: functional; procedure, shortened: as §1
# Candida parapsilosis [8] = experiment: Decrease in AMO2 gene expression in Candida parapsilosis CLIB214 at 50 uM after 2 hrs by microarray based transcriptional profiling relative to control; type: functional; procedure, shortened: as §3
# Candida parapsilosis [9] = experiment: Increase in ELF1 gene expression in Candida parapsilosis CLIB214 at 50 uM after 2 hrs by microarray based transcriptional profiling relative to control; type: functional
# Procedure, shortened: (§4)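 Strain grown overnight in YPD at 30°C, diluted to A600 0.2 in YPD at 30°C; farnesol (40 mM methanol stock) added at 4 h (A600 0.8), final 50 μM; methanol-only control. Cells collected 2 h later for RNA. Labelled cDNA from 25 μg total RNA (Cy3/Cy5-dCTP) hybridized to 68-mer oligo arrays at 42°C ~16 h; six individual comparisons analysed statistically.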
# Candida parapsilosis [10] = experiment: Decrease in CGD gene ortholog accession number orf19.2366 expression in Candida parapsilosis CLIB214 at 50 uM after 2 hrs by microarray based transcriptional profiling relative to control; type: functional; procedure, shortened: as §3
# Candida parapsilosis [11] = experiment: Increase in CGD gene ortholog accession number orf19.3501 expression in Candida parapsilosis CLIB214 at 50 uM after 2 hrs by microarray based transcriptional profiling relative to control; type: functional; procedure, shortened: as §1
# Candida parapsilosis [12] = experiment: Increase in KRE30 gene expression in Candida parapsilosis CLIB214 at 50 uM after 2 hrs by microarray based transcriptional profiling relative to control; type: functional; procedure, shortened: as §4
# Candida parapsilosis [13] = experiment: Decrease in HOS2 gene expression in Candida parapsilosis CLIB214 at 50 uM after 2 hrs by microarray based transcriptional profiling relative to control; type: functional; procedure, shortened: as §1
# Candida parapsilosis [14] = experiment: Decrease in CGD gene ortholog accession number orf19.5022 expression in Candida parapsilosis CLIB214 at 50 uM after 2 hrs by microarray based transcriptional profiling relative to control; type: functional; procedure, shortened: as §3
# Candida parapsilosis [15] = experiment: Decrease in CGD gene ortholog accession number orf19.4210 expression in Candida parapsilosis CLIB214 at 50 uM after 2 hrs by microarray based transcriptional profiling relative to control; type: functional; procedure, shortened: as §3
# Candida parapsilosis [16] = experiment: Increase in RTA3 gene expression in Candida parapsilosis CLIB214 at 50 uM after 2 hrs by microarray based transcriptional profiling relative to control; type: functional; procedure, shortened: as §4
# Candida parapsilosis [17] = experiment: Antifungal activity against Candida parapsilosis CLIB214 assessed as growth inhibition at 50 uM added after 4 hrs of bacterial growth measured after 4 hrs; type: functional; settings: Lodderomyces parapsilosis, CLIB214, 4 h; procedure, shortened: as §2
# Candida parapsilosis [18] = experiment: Decrease in CGD gene ortholog accession number orf19.409 expression in Candida parapsilosis CLIB214 at 50 uM after 2 hrs by microarray based transcriptional profiling relative to control; type: functional; procedure, shortened: as §3
# Candida parapsilosis [19] = experiment: Antifungal activity against Candida parapsilosis CLIB214 assessed as growth inhibition at 10 to 20 uM added 4 hrs after […] growth; type: functional, organism-based
# Candida parapsilosis [20] = experiment: Decrease in CGD gene ortholog accession number orf19.6687 expression in Candida parapsilosis CLIB214 at 50 uM after 2 hrs by microarray based transcriptional profiling relative to control; type: functional; procedure, shortened: as §1
# Candida parapsilosis [21] = experiment: Decrease in CGD gene ortholog accession number orf19.7118 expression in Candida parapsilosis CLIB214 at 50 uM after 2 hrs by microarray based transcriptional profiling relative to control; type: functional; procedure, shortened: as §1
# Candida parapsilosis [22] = experiment: Decrease in CGD gene ortholog accession number orf19.6281 expression in Candida parapsilosis CLIB214 at 50 uM after 2 hrs by microarray based transcriptional profiling relative to control; type: functional; procedure, shortened: as §3
# Candida parapsilosis [23] = experiment: Increase in RPS6A gene expression in Candida parapsilosis CLIB214 at 50 uM after 2 hrs by microarray based transcriptional profiling relative to control; type: functional; procedure, shortened: as §4
# Candida parapsilosis [24] = experiment: Increase in GenBank accession number NP_983467.1 expression in Candida parapsilosis CLIB214 at 50 uM after 2 hrs by microarray based transcriptional profiling relative to control; type: functional; procedure, shortened: as §4
# Candida parapsilosis [25] = experiment: Decrease in RLM1 gene expression in Candida parapsilosis CLIB214 at 50 uM after 2 hrs by microarray based transcriptional profiling relative to control; type: functional; procedure, shortened: as §1
# Candida parapsilosis [26] = experiment: Decrease in CGD gene ortholog accession number orf19.2892 expression in Candida parapsilosis CLIB214 at 50 uM after 2 hrs by microarray based transcriptional profiling relative to control; type: functional; procedure, shortened: as §3
# Candida parapsilosis [27] = experiment: Cell cycle arrest in Candida parapsilosis CLIB214 assessed as accumulation at G1 phase at 50 uM added 4 hrs after […] growth; type: functional, organism-based
# Procedure, shortened: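 YPD culture diluted to A600 0.2 at 30°C. Farnesol added to 50 μM after 4 h. Budding cells scored by microscopy: unbudded as G1, small budded as S, large budded as G2/M. Compared with methanol controls.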
smiles,measurement,setting,value
CC(C)=CCC/C(C)=C/CC/C(C)=C/CO [FARNESOL],fold change (FC),Candida parapsilosis [1],1.6
same,inhibition at 50 µM,Candida parapsilosis [2],9.5%
same,fold change (FC),Candida parapsilosis [3],1.55
same,fold change (FC),Candida parapsilosis [4],1.92
same,fold change (FC),Candida parapsilosis [5],1.81
same,inhibition at 50 µM,Candida parapsilosis [6],49%
same,fold change (FC),Candida parapsilosis [7],1.51
same,fold change (FC),Candida parapsilosis [8],1.56
same,fold change (FC),Candida parapsilosis [9],2.16
same,fold change (FC),Candida parapsilosis [10],3.21
same,fold change (FC),Candida parapsilosis [11],1.63
same,fold change (FC),Candida parapsilosis [12],2.24
same,fold change (FC),Candida parapsilosis [13],2.62
same,fold change (FC),Candida parapsilosis [14],1.85
same,fold change (FC),Candida parapsilosis [15],1.79
same,fold change (FC),Candida parapsilosis [16],1.67
same,inhibition at 50 µM,Candida parapsilosis [17],83%
same,fold change (FC),Candida parapsilosis [18],2.21
same,Activity,Candida parapsilosis [19],inactive
same,fold change (FC),Candida parapsilosis [20],2.26
same,fold change (FC),Candida parapsilosis [21],1.56
same,fold change (FC),Candida parapsilosis [22],1.72
same,fold change (FC),Candida parapsilosis [23],1.61
same,fold change (FC),Candida parapsilosis [24],3.16
same,fold change (FC),Candida parapsilosis [25],1.6
same,fold change (FC),Candida parapsilosis [26],1.69
same,Activity,Candida parapsilosis [27],Active
